Measurements: article PMC3711074 (Chemistry & biology, 2013)

Legend:
UBC9 (SUMO E2 enzyme) = UBC9 (SUMO E2 enzyme) (Homo sapiens, UniProt P63279); assay: reconstituted sumoylation cascade, electrophoretic mobility shift IC50; assay type: biochemical
Method in brief: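 Reconstituted cascade in 50 mM Tris pH 9.0 with 5 mM MgCl2 and 1 mM DTT. Contains SUMO E1 0.1 µM, His-tagged SUMO-1 1.4 µM, UBC9 0.25 µM and a 5-FAM-labelled peptide substrate at 1.0 µM. Started with ATP (final 2 mM), run with test compound at varying concentrations for 90 min at room temperature, then EDTA-quenched. Conversion read by microfluidic mobility shift. IC50 from the mean of three replicates.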

[1] = target: T1, SUMO-activating enzyme 1/2 (SAE 1/2, SUMO E1) (Homo sapiens, UniProt Q9UBT2); assay: E1-SUMO-1 thioester formation gel assay with fluorescent SUMO-1; assay type: biochemical
T1 sequence (Q9UBT2 1-640): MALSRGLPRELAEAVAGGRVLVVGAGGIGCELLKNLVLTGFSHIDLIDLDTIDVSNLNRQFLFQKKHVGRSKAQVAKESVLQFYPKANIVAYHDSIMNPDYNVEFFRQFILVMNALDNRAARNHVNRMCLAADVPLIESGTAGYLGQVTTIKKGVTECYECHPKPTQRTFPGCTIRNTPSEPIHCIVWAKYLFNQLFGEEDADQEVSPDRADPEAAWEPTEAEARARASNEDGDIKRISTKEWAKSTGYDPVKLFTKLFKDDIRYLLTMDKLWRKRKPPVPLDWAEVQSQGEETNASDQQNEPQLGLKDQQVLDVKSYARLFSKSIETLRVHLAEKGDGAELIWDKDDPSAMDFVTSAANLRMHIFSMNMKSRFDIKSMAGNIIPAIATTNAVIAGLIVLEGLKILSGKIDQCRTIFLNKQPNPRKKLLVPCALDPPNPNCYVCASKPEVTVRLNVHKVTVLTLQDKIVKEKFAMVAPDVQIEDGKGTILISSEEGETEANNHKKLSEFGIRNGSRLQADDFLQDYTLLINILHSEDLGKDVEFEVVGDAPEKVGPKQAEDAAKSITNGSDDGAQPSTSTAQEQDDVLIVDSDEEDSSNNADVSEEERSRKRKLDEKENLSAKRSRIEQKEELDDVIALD
T1 sequence (Q9UBE0 1-346 partner): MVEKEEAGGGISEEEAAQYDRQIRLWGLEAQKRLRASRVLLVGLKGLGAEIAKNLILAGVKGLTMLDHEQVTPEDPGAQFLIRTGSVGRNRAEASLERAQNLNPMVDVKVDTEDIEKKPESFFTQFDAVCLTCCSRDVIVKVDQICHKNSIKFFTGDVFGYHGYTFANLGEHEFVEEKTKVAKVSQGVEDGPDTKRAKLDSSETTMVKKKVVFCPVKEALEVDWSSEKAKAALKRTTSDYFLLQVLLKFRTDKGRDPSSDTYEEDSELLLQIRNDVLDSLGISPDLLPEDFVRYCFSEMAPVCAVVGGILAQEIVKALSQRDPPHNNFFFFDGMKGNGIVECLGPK

Chain of UBC9 (SUMO E2 enzyme) (P63279 2-158): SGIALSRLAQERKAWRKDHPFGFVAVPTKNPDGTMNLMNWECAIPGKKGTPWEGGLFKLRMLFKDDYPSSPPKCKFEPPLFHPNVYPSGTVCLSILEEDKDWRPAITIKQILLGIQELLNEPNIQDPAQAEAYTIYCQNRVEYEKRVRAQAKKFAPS
Chain of UBC9 (SUMO E2 enzyme) (P63165 2-97 partner): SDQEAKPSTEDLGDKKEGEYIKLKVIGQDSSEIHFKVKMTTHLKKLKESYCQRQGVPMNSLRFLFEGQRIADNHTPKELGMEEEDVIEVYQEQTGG

IC50 (UBC9 (SUMO E2 enzyme)) [µM] | SMILES | IC50 [1] [µM]
6 ± 1.3 | O=c1cc(-c2ccc(O)c(O)c2O)oc2ccccc12 [2-D08, 2’,3’,4’-trihydroxyflavone] | –
– | CCCCCC/C=C\CCCCCCCc1cccc(O)c1C(=O)O [ginkgolic acid] | 9.1
